According to ChEMBL document CHEMBL1154183, “Structure-based optimization of potent and selective inhibitors of the tyrosine kinase erythropoietin producing human hepatocellular carcinoma receptor B4 (EphB4)” (J Med Chem, 2009):

Experiments:
[1] = molecular target: Serine/threonine-protein kinase PAK 5 (Homo sapiens) (UniProt Q9P286); test: Inhibition of PAK5 assessed as remaining enzyme activity at 3 uM relative to DMSO
Summary of the method: (§1)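 Radiometric kinase assay run robotically at room temperature for 30 min. Contained 10 mM magnesium acetate and [γ-33P]ATP (800 cpm/pmol) at 5, 20 or 50 μM, chosen per kinase to be at or below its ATP Km. Reactions were started with MgATP, stopped with orthophosphoric acid and spotted onto P81 filters. Result is mean % activity of duplicates at one inhibitor concentration versus DMSO control.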

[2] = molecular target: Serine/threonine-protein kinase Nek2 (Homo sapiens) (UniProt P51955); test: Inhibition of NEK2alpha assessed as remaining enzyme activity at 3 uM relative to DMSO; summary of the method: as §1
[3] = Inhibition of VEG-FR assessed as remaining enzyme activity at 3 uM relative to DMSO
[4] = molecular target: Serine/threonine-protein kinase BRSK2 (Homo sapiens) (UniProt Q8IWQ3); test: Inhibition of BRSK2 assessed as remaining enzyme activity at 3 uM relative to DMSO
Chain of Serine/threonine-protein kinase BRSK2 (Homo sapiens) (Q8IWQ3 whole entry): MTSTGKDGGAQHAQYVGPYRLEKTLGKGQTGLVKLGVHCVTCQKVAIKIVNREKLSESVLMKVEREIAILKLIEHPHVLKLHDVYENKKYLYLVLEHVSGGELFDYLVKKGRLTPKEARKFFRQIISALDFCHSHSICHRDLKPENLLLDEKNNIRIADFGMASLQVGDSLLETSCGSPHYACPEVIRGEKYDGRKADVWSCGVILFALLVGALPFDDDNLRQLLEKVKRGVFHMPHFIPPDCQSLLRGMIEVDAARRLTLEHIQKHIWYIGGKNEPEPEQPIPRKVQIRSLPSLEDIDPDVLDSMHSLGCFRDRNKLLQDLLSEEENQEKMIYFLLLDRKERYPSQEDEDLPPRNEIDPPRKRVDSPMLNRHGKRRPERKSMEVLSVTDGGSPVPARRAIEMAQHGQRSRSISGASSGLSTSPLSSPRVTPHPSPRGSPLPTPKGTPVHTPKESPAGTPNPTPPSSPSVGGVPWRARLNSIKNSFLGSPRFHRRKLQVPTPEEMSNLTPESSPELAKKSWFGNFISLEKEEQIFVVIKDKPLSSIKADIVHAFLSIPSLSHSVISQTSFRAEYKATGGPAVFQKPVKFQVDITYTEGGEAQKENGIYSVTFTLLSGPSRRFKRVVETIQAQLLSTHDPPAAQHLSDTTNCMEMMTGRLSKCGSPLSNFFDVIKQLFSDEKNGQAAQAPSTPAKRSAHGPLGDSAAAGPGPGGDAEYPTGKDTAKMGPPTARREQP
Summary of the method: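 Panel assay run robotically at room temperature for 30 min with 10 mM magnesium acetate and [γ-33P]ATP (800 cpm/pmol) at 5, 20 or 50 μM, chosen per kinase to be at or below its ATP Km. Reactions were started with MgATP, stopped with orthophosphoric acid and spotted on P81 filters. Activity is the mean of duplicates at a single inhibitor concentration, as % of DMSO control.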

[5] = molecular target: Proto-oncogene tyrosine-protein kinase Src (Homo sapiens) (UniProt P12931); test: Inhibition of Src assessed as remaining enzyme activity at 3 uM relative to DMSO
[6] = molecular target: Homeodomain-interacting protein kinase 2 (Homo sapiens) (UniProt Q9H2X6); test: Inhibition of HIPK2 assessed as remaining enzyme activity at 3 uM relative to DMSO
Chain of Homeodomain-interacting protein kinase 2 (Homo sapiens) (Q9H2X6 whole entry, looked up): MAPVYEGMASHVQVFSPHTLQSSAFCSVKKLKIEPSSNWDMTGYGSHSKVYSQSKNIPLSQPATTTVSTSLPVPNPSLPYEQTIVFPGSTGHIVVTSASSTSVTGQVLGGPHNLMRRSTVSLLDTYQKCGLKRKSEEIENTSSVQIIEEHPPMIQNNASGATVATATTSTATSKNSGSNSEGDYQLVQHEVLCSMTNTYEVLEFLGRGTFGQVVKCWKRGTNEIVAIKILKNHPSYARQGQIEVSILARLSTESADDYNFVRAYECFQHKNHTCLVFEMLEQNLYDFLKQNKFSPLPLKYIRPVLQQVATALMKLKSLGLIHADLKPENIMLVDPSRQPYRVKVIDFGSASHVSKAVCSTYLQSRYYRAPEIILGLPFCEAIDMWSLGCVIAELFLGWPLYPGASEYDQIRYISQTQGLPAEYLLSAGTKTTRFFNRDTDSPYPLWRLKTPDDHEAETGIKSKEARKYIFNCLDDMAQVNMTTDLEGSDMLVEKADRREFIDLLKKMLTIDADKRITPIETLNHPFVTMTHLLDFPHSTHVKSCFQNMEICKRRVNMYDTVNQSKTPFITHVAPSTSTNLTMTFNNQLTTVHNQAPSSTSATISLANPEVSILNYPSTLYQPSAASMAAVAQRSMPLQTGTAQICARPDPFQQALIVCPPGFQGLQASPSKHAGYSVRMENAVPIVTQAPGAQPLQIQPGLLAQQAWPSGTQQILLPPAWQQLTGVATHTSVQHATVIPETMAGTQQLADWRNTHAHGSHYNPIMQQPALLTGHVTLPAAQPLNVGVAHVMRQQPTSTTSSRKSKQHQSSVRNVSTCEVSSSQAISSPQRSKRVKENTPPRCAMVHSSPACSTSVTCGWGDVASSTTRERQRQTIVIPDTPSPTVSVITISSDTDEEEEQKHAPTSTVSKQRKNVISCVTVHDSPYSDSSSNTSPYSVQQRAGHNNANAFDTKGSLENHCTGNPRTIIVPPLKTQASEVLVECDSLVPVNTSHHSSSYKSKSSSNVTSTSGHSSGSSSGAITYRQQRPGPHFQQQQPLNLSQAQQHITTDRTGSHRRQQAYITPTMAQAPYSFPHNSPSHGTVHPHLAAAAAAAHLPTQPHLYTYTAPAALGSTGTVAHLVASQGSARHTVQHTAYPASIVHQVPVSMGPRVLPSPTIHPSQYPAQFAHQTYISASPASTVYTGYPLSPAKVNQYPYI
Summary of the method: (§2)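 Dundee kinase panel, radiometric: [γ-33P]ATP (800 cpm/pmol) at 5, 20 or 50 μM, at or below each kinase's ATP Km; 10 mM magnesium acetate; robotic, room temperature, 30 min. Reactions started with MgATP, stopped with orthophosphoric acid, spotted onto P81 filters. Inhibitor tested at a single concentration; mean % activity of duplicates relative to DMSO control.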

[7] = molecular target: Dual specificity mitogen-activated protein kinase kinase 1 (Homo sapiens) (UniProt Q02750); test: Inhibition of MKK1 assessed as remaining enzyme activity at 3 uM relative to DMSO; summary of the method: as §1
[8] = molecular target: Tyrosine-protein kinase BTK (Homo sapiens) (UniProt Q06187); test: Inhibition of BTK assessed as remaining enzyme activity at 3 uM relative to DMSO; summary of the method: as §2
[9] = molecular target: Mitogen-activated protein kinase kinase kinase kinase 2 (Homo sapiens) (UniProt Q12851); test: Inhibition of GCK assessed as remaining enzyme activity at 3 uM relative to DMSO; summary of the method: as §2
[10] = molecular target: Platelet-derived growth factor receptor alpha (Homo sapiens) (UniProt P16234); test: Binding affinity to PDGFRA assessed as percentage of kinase remaining bound to the bead at 1 uM by T7 phage display based binding assay
Summary of the method: (§3)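 Competition binding assay run by a contract lab. Each kinase was expressed as a fusion to T7 phage, full-length for small kinases and catalytic domain for large ones. Phage were mixed with an immobilized known kinase inhibitor on streptavidin magnetic beads and with test compound at a single 1 μM. Kinase/phage still bound to the beads was quantified by qPCR and expressed as % of DMSO control.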

[11] = molecular target: Misshapen-like kinase 1 (Homo sapiens) (UniProt Q8N4C8); test: Inhibition of MINK1 assessed as remaining enzyme activity at 1 uM relative to DMSO; summary of the method: as §1
[12] = molecular target: Tyrosine-protein kinase ABL2 (Homo sapiens) (UniProt P42684); test: Binding affinity to ABL2 assessed as percentage of kinase remaining bound to the bead at 1 uM by T7 phage display based binding assay; summary of the method: as §3
[13] = molecular target: Mitogen-activated protein kinase kinase kinase 11 (Homo sapiens) (UniProt Q16584); test: Inhibition of MLK3 assessed as remaining enzyme activity at 1 uM relative to DMSO; summary of the method: as §1
Chain of Mitogen-activated protein kinase kinase kinase 11 (Homo sapiens) (Q16584 whole entry, looked up): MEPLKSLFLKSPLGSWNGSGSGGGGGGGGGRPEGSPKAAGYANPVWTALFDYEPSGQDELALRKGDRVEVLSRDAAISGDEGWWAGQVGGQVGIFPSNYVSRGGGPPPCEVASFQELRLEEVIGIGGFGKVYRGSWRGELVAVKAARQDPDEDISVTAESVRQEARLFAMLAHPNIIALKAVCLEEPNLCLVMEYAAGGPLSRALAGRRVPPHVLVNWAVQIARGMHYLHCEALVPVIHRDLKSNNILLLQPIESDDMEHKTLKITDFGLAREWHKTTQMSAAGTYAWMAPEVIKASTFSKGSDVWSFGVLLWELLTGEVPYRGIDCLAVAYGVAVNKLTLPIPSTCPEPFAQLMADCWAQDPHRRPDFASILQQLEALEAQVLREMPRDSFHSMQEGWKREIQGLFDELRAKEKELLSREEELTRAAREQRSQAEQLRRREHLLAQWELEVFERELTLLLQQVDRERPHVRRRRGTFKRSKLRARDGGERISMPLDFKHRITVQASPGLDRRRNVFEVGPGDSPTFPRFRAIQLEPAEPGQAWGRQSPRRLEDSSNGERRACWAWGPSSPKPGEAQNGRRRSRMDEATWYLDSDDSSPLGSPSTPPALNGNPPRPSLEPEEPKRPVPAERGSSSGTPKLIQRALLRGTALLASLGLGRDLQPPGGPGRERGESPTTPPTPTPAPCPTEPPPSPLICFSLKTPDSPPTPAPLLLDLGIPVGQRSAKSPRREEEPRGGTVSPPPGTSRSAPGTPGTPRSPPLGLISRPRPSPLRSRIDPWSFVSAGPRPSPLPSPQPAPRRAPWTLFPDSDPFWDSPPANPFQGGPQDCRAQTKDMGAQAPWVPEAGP

[14] = molecular target: Tyrosine-protein kinase Yes (Homo sapiens) (UniProt P07947); test: Inhibition of YES1 assessed as remaining enzyme activity at 1 uM relative to DMSO
[15] = molecular target: Ribosomal protein S6 kinase alpha-6 (Homo sapiens) (UniProt Q9UK32); test: Binding affinity to RSK4 kinase domain 2 C-terminal assessed as percentage of kinase remaining bound to the bead at 1 uM by T7 phage display based binding assay; summary of the method: as §3
Ephrin type-A receptor 3 = Ephrin type-A receptor 3 (Homo sapiens, UniProt P29320); test: Inhibition of EphA3 by [gamma33-P]ATP based assay
Chain of Ephrin type-A receptor 3 (P29320 whole entry): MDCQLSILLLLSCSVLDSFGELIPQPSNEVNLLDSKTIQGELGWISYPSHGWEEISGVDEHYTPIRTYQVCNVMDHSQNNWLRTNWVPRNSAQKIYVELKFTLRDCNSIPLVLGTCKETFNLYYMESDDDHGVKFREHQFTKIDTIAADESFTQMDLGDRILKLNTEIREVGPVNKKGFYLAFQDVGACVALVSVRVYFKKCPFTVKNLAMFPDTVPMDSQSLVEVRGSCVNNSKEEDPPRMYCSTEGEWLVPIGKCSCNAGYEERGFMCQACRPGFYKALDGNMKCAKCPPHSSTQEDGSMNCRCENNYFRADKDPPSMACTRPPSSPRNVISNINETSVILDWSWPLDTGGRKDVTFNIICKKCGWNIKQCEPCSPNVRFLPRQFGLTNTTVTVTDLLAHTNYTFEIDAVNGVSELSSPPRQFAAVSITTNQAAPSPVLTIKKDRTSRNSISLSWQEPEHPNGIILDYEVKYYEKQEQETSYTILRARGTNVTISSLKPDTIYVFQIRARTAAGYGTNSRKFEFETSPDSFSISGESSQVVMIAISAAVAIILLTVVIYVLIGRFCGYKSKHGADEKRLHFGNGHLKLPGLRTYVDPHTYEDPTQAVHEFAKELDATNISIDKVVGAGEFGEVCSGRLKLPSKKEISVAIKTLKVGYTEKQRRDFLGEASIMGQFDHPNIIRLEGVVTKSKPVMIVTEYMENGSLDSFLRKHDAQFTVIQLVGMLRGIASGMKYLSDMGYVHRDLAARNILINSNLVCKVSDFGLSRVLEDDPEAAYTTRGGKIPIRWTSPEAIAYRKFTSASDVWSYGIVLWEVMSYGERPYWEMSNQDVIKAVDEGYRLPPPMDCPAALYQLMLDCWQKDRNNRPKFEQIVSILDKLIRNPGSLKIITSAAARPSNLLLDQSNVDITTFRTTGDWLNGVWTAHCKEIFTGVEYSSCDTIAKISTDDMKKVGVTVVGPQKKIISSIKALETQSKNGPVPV
Summary of the method: (§4)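 Radiometric [γ-33P]ATP kinase assay against Eph kinases, following a protocol similar to the Mg-acetate/MgATP filter-binding method.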

[16] = molecular target: Serine/threonine-protein kinase D1 (Homo sapiens) (UniProt Q15139); test: Inhibition of PKD1 assessed as remaining enzyme activity at 1 uM relative to DMSO
Chain of Serine/threonine-protein kinase D1 (Homo sapiens) (Q15139 whole entry): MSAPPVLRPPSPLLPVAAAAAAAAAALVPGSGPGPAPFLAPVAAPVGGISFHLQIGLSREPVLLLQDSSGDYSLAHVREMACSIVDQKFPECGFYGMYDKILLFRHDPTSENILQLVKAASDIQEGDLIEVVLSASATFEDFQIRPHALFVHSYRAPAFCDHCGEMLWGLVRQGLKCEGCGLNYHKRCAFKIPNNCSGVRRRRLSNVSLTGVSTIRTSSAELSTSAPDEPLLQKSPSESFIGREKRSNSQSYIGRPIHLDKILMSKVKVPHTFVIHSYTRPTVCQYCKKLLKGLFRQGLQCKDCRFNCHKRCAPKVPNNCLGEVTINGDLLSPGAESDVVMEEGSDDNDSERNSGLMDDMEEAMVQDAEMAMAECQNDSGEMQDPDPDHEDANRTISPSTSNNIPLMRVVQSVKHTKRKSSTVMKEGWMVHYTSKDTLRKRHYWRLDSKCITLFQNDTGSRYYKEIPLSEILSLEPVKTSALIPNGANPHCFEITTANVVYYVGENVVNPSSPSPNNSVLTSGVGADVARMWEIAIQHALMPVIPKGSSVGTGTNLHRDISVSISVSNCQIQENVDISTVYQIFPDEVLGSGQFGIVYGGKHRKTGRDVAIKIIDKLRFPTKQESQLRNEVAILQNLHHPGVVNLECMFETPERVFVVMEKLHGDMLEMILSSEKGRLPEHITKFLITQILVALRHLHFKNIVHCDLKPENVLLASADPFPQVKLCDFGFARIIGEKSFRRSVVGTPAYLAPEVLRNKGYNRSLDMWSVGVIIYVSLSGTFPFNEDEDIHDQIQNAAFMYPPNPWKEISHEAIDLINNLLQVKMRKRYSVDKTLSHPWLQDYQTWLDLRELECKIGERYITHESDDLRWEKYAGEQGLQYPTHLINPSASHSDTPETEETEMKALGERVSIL

Ephrin type-A receptor 5 = Ephrin type-A receptor 5 (Homo sapiens, UniProt P54756); test: Inhibition of EphA5 by [gamma33-P]ATP based assay; summary of the method: as §4
[17] = molecular target: Mitogen-activated protein kinase 12 (Homo sapiens) (UniProt P53778); test: Inhibition of p38-gamma assessed as remaining enzyme activity at 1 uM relative to DMSO
Chain of Mitogen-activated protein kinase 12 (Homo sapiens) (P53778 whole entry): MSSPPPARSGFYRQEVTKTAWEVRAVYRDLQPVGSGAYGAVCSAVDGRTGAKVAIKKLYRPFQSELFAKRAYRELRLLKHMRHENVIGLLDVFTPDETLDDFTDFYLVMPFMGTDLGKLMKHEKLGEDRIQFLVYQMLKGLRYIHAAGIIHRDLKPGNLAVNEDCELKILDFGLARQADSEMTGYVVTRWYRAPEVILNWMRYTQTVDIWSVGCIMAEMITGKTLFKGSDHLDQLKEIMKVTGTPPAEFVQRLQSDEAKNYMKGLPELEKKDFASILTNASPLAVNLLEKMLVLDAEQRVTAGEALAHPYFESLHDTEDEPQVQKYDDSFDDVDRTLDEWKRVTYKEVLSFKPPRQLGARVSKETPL

[18] = molecular target: Dual specificity protein kinase TTK (Homo sapiens) (UniProt P33981); test: Inhibition of TTK assessed as remaining enzyme activity at 1 uM relative to DMSO
[19] = molecular target: Serine/threonine-protein kinase PLK1 (Homo sapiens) (UniProt P53350); test: Inhibition of PLK1 assessed as remaining enzyme activity at 1 uM relative to DMSO
[20] = molecular target: Homeodomain-interacting protein kinase 2 (Homo sapiens) (UniProt Q9H2X6); test: Inhibition of HIPK2 assessed as remaining enzyme activity at 1 uM relative to DMSO; summary of the method: as §2
[21] = molecular target: SRSF protein kinase 1 (Homo sapiens) (UniProt Q96SB4); test: Inhibition of SRPK1 assessed as remaining enzyme activity at 1 uM relative to DMSO
[22] = molecular target: Fibroblast growth factor receptor 4 (Homo sapiens) (UniProt P22455); test: Binding affinity to FGFR4 assessed as percentage of kinase remaining bound to the bead at 1 uM by T7 phage display based binding assay; summary of the method: as §3
[23] = molecular target: Mitogen-activated protein kinase kinase kinase 9 (Homo sapiens) (UniProt P80192); test: Inhibition of MLK1 assessed as remaining enzyme activity at 1 uM relative to DMSO; summary of the method: as §1
[24] = molecular target: Interleukin-1 receptor-associated kinase 4 (Homo sapiens) (UniProt Q9NWZ3); test: Inhibition of IRAK4 assessed as remaining enzyme activity at 1 uM relative to DMSO; summary of the method: as §2
[25] = molecular target: Ribosomal protein S6 kinase alpha-3 (Homo sapiens) (UniProt P51812); test: Inhibition of RSK2 assessed as remaining enzyme activity at 1 uM relative to DMSO

COc1ccccc1-n1c(-c2ccccc2C)cn2c3c(=O)[nH]c(=O)n(C)c3nc12
Activity [1]: 94%
Activity [2]: 102%
Activity [3]: 106%
Activity [4]: 81%
Activity [5]: 12%
Activity [6]: 114%
Activity [7]: 70%
Activity [8]: 52%
Activity [9]: 109%

COc1ccccc1-n1c(-c2cc(O)ccc2C)cn2c3c(=O)[nH]c(=O)n(C)c3nc12
Activity [10]: 84%
Activity [11]: 102%
Activity [12]: 0.75%
Activity [13]: 101%
Activity [14]: 3%
Activity [15]: 5.8%
IC50 (Ephrin type-A receptor 3): 40 nM
Activity [16]: 92%
IC50 (Ephrin type-A receptor 5): 3 nM
Activity [17]: 84%
Activity [18]: 98%
Activity [19]: 93%
Activity [20]: 98%
Activity [21]: 94%
Activity [22]: 100%
Activity [23]: 45%
Activity [24]: 82%
Activity [25]: 104%
